Test results reported in ChEMBL document CHEMBL1149278, “Synthesis and structure-activity relationship studies for hydantoins and analogues as voltage-gated sodium channel ligands” (J Med Chem, 2004).

Test: Displacement of [3H]BTX-B from voltage gated sodium channel in rat cerebral cortex synaptoneurosomes
Format: tissue-based
Outline: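 Rat cerebral cortex synaptoneurosomes (~1 mg protein), stored frozen at –70 °C, thawed and resuspended in HEPES incubation buffer. […] Filtration assay; nonspecific binding defined with 300 μM veratridine. Triplicates, DPH control run alongside. IC50 by Probit analysis, using only points with 10–90% inhibition.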

IC50 [µM]	Structure (SMILES)
2.2	CCCCCCCC1(c2ccccc2)NC(=O)N(CN2CCN(C(c3ccccc3)c3ccccc3)CC2)C1=O (stereo not given)
> 500	CCC(O)(C(N)=O)c1ccccc1 (stereo not given)
448	CCCC1(c2ccccc2)OC(=O)NC1=O (stereo not given)
> 500	CCCC(O)(C(=O)O)c1ccccc1 (stereo not given)
500	CCCC(O)(C(N)=O)c1ccccc1 (stereo not given)
11	CCCCCCCCCC1(c2ccccc2)OC(=O)NC1=O (stereo not given)
30	CCCCCCCC1(c2ccccc2)OC(=O)NC1=O (stereo not given)
> 500	CCCCCC(O)(C(=O)O)c1ccccc1 (stereo not given)
5	CCCCCCCCCC1(c2ccccc2)NC(=O)NC1=O (stereo not given)
> 500	CC(O)(C(N)=O)c1ccccc1 (stereo not given) [ATROLACTAMIDE]
> 500	CCC1(c2ccccc2)NC(=O)N(S(C)(=O)=O)C1=O (stereo not given)
51	CCC1(c2ccccc2)NC(=O)N(S(=O)(=O)c2ccc(C)cc2)C1=O (stereo not given)
3.3	CCC1(c2ccccc2)NC(=O)N(CN2CCN(C(c3ccccc3)c3ccccc3)CC2)C1=O (stereo not given)
5.1	CCCCCCCCCC1(c2ccccc2)NC(=O)N(Cc2ccccc2)C1=O (stereo not given)
6.5	CCCCCCCCCC(O)(C(N)=O)c1ccccc1 (stereo not given)
> 500	CCC(O)(C(=O)O)c1ccccc1 (stereo not given)
6.3	CC(O)(C(=O)N1CCN(C(c2ccccc2)c2ccccc2)CC1)c1ccccc1 (stereo not given)
300	CCCCCCCC(N)(C(=O)O)c1ccccc1 (stereo not given)
103	CCCCC1(c2ccccc2)NC(=O)NC1=O (stereo not given)
4.8	CCCCCC(O)(C(=O)N1CCN(C(c2ccccc2)c2ccccc2)CC1)c1ccccc1 (stereo not given)
30	CCC(O)(C(=O)NCCc1ccccc1)c1ccccc1 (stereo not given)
9	CCCCCCCC(O)(C(N)=O)c1ccccc1 (stereo not given)
> 200	CCC1(c2ccccc2)NC(=O)NC1=O (stereo not given)
13	CCCCCCCC1(c2ccccc2)NC(=O)N(S(C)(=O)=O)C1=O (stereo not given)

IC50 [µM]	Structure (SMILES)
1.3	CCCCCC1(c2ccccc2)NC(=O)N(CN2CCN(C(c3ccccc3)c3ccccc3)CC2)C1=O (stereo not given)
39	CCCCCC1(c2ccccc2)NC(=O)NC1=O (stereo not given)
84	CCCCCCCCCC(O)(C(=O)O)c1ccccc1 (stereo not given)
162	CCCC1(c2ccccc2)NC(=O)NC1=O (stereo not given)
4.3	CCC(OCCCc1ccccc1)(C(=O)NCCCc1ccccc1)c1ccccc1 (stereo not given)
500	CCCC1(c2ccccc2)NC(=O)N(S(C)(=O)=O)C1=O (stereo not given)
> 500	CCC(N)(C(=O)O)c1ccccc1 (stereo not given)
5	CCCCCCCC1(c2ccccc2)NC(=O)NC1=O (stereo not given)
4.5	O=C1NC(c2ccccc2)(c2ccccc2)C(=O)N1CN1CCN(C(c2ccccc2)c2ccccc2)CC1
274	CCCCCCCCCC(N)(C(=O)O)c1ccccc1 (stereo not given)
2.5	CCCCCC(O)(C(=O)NCCCc1ccccc1)c1ccccc1 (stereo not given)
178	CCCCCC(O)(C(N)=O)c1ccccc1 (stereo not given)
5.3	CCCCCC(O)(C(=O)NCCC(c1ccccc1)c1ccccc1)c1ccccc1 (stereo not given)
> 500	CCCCCC(N)(C(=O)O)c1ccccc1 (stereo not given)
112	CCCCCC1(c2ccccc2)NC(=O)N(S(C)(=O)=O)C1=O (stereo not given)
8.2	CCC(O)(C(=O)NCCCc1ccccc1)c1ccccc1 (stereo not given)
35	CCC(O)(C(=O)NCCC(c1ccccc1)c1ccccc1)c1ccccc1 (stereo not given)
112	CCCCCC1(c2ccccc2)OC(=O)NC1=O (stereo not given)
1.1	CCC1(c2ccccc2)NC(=O)N(CCN2CCN(C(c3ccccc3)c3ccccc3)CC2)C1=O (stereo not given)
5	CCCCCC(O)(C(=O)NCCc1ccccc1)c1ccccc1 (stereo not given)
> 500	CCCCCCCC(O)(C(=O)O)c1ccccc1 (stereo not given)
6.9	CCCCCC1(c2ccccc2)NC(=O)N(Cc2ccccc2)C1=O (stereo not given)
11	CCCCCCCCCC1(c2ccccc2)NC(=O)N(S(C)(=O)=O)C1=O (stereo not given)
0.22	O=C1NC(c2ccccc2)(c2ccccc2)C(=O)N1CCN1CCN(C(c2ccccc2)c2ccccc2)CC1

Structure (SMILES)	IC50 [µM]
CCCCCCCC(O)(C(=O)OCC)c1ccccc1 (stereo not given)	36
CCOC(=O)C(O)(CC)c1ccccc1 (stereo not given)	> 200
